Experimental data reported in ChEMBL document CHEMBL5252537, “Usnic Acid Benzylidene Analogues as Potent Mechanistic Target of Rapamycin Inhibitors for the Control of Breast Malignancies” (J Nat Prod, 2017).

Experiments:
MCF7 = assay: Antiproliferative activity against human MCF7 cells incubated for 72 hrs by MTT assay; type: functional, cell-based; conditions: MCF7, 72 h
Procedure, shortened: (§1)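 Cells seeded at 5 × 10^3/well and allowed to attach overnight, then washed with PBS. Compound diluted from 10 mM DMSO stock into medium (100 ng/mL HGF added for c-Met-expressing cells), in triplicate, 72 h at 37 °C. MTT added for 4 h, formazan dissolved in DMSO, absorbance read at 570 nm. Cell numbers taken from a standard curve; IC50 calculated.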

MDA-MB-231 = assay: Antiproliferative activity against human MDA-MB-231 cells incubated for 72 hrs by MTT assay; type: functional, cell-based; conditions: MDA-MB-231, 72 h; procedure, shortened: as §1

Row | IC50 (MCF7) | IC50 (MDA-MB-231) | SMILES
1 | 2100 nM | 2630 nM | CC(=O)C1=C(O)C=C2Oc3c(C(=O)/C=C/c4ccc(Cl)cc4)c(O)c(C)c(O)c3[C@]2(C)C1=O
2 | 2440 nM | 2950 nM | CC(=O)C1=C(O)C=C2Oc3c(C(=O)/C=C/c4cc(Cl)cc(Cl)c4)c(O)c(C)c(O)c3[C@]2(C)C1=O
3 | 3430 nM | 3650 nM | CC(=O)C1=C(O)C=C2Oc3c4c(c(C)c(O)c3[C@]2(C)C1=O)OC(c1ccc(C(C)(C)C)cc1)CC4=O (some centres not stated)
4 | 6320 nM | 6410 nM | CC(=O)C1=C(O)C=C2Oc3c4c(c(C)c(O)c3[C@]2(C)C1=O)OC(c1cccc(Cl)c1)CC4=O (some centres not stated)
5 | 530 nM | 620 nM | CCCCOc1ccc(/C=C/C(=O)c2c(O)c(C)c(O)c3c2OC2=CC(O)=C(C(C)=O)C(=O)[C@]23C)cc1
6 | 6220 nM | 6890 nM | CC(=O)C1=C(O)C=C2Oc3c4c(c(C)c(O)c3[C@]2(C)C1=O)OC(c1ccc(F)cc1)CC4=O (some centres not stated)
7 | 3740 nM | 3540 nM | CC(=O)C1=C(O)C=C2Oc3c(C(=O)/C=C/c4ccccc4F)c(O)c(C)c(O)c3[C@]2(C)C1=O
8 | 1130 nM | 1530 nM | CC(=O)C1=C(O)C=C2Oc3c(C(=O)/C=C/c4ccc(Br)cc4)c(O)c(C)c(O)c3[C@]2(C)C1=O
9 | 1230 nM | 1160 nM | CC(=O)C1=C(O)C=C2Oc3c(C(=O)/C=C/c4cccc(C(F)(F)F)c4)c(O)c(C)c(O)c3[C@]2(C)C1=O
10 | 2910 nM | 2230 nM | CCCCOc1ccc(C2CC(=O)c3c(c(C)c(O)c4c3OC3=CC(O)=C(C(C)=O)C(=O)[C@]34C)O2)cc1 (some centres not stated)
11 | 930 nM | 1360 nM | CC(=O)C1=C(O)C=C2Oc3c(C(=O)/C=C/c4ccc(Cl)cc4Cl)c(O)c(C)c(O)c3[C@]2(C)C1=O
12 | 1530 nM | 5690 nM | CC(=O)C1=C(O)C=C2Oc3c(C(=O)/C=C/c4c(Cl)cccc4Cl)c(O)c(C)c(O)c3[C@]2(C)C1=O
13 | 5240 nM | 1560 nM | CC(=O)C1=C(O)C=C2Oc3c(C(=O)CC(O)c4cc(C(F)(F)F)cc(C(F)(F)F)c4)c(O)c(C)c(O)c3[C@]2(C)C1=O (some centres not stated)
14 | 870 nM | 930 nM | CC(=O)C1=C(O)C=C2Oc3c(C(=O)/C=C/c4ccc(OCc5c(F)cccc5Cl)cc4)c(O)c(C)c(O)c3[C@]2(C)C1=O
15 | 6530 nM | 5710 nM | CC(=O)C1=C(O)C=C2Oc3c4c(c(C)c(O)c3[C@]2(C)C1=O)OC(c1ccc(OCc2ccccc2)cc1)CC4=O (some centres not stated)
16 | 520 nM | 680 nM | CC(=O)C1=C(O)C=C2Oc3c(C(=O)/C=C/c4ccc(-c5ccc(F)cc5)cc4)c(O)c(C)c(O)c3[C@]2(C)C1=O
17 | 970 nM | 960 nM | COc1ccc(/C=C/C(=O)c2c(O)c(C)c(O)c3c2OC2=CC(O)=C(C(C)=O)C(=O)[C@]23C)cc1
18 | 710 nM | 840 nM | CCOc1ccc(/C=C/C(=O)c2c(O)c(C)c(O)c3c2OC2=CC(O)=C(C(C)=O)C(=O)[C@]23C)cc1
19 | 3640 nM | 4010 nM | CC(=O)C1=C(O)C=C2Oc3c4c(c(C)c(O)c3[C@]2(C)C1=O)OC(c1ccc(Cl)cc1Cl)CC4=O (some centres not stated)
20 | 910 nM | 720 nM | CC(=O)C1=C(O)C=C2Oc3c(C(=O)/C=C/c4cc(C(F)(F)F)cc(C(F)(F)F)c4)c(O)c(C)c(O)c3[C@]2(C)C1=O
21 | 4320 nM | 5580 nM | CC(=O)C1=C(O)C=C2Oc3c4c(c(C)c(O)c3[C@]2(C)C1=O)OC(c1ccc(OCc2ccc(F)cc2)cc1)CC4=O (some centres not stated)
22 | 720 nM | 890 nM | CSc1ccc(/C=C/C(=O)c2c(O)c(C)c(O)c3c2OC2=CC(O)=C(C(C)=O)C(=O)[C@]23C)cc1
23 | 5920 nM | 6130 nM | CCOc1ccccc1C1CC(=O)c2c(c(C)c(O)c3c2OC2=CC(O)=C(C(C)=O)C(=O)[C@]23C)O1 (some centres not stated)
24 | 540 nM | 730 nM | CCSc1ccc(/C=C/C(=O)c2c(O)c(C)c(O)c3c2OC2=CC(O)=C(C(C)=O)C(=O)[C@]23C)cc1
25 | 730 nM | 710 nM | CC(=O)C1=C(O)C=C2Oc3c(C(=O)/C=C/c4ccc(C(F)(F)F)cc4)c(O)c(C)c(O)c3[C@]2(C)C1=O
26 | 9380 nM | 10600 nM | CC(=O)C1=C(O)C=C2Oc3c(C(=O)/C=C/c4ccc(C(=O)O)cc4)c(O)c(C)c(O)c3[C@]2(C)C1=O

Row | IC50 (MCF7) | IC50 (MDA-MB-231) | SMILES
27 | 7260 nM | 8040 nM | CC(=O)C1=C(O)C=C2Oc3c4c(c(C)c(O)c3[C@]2(C)C1=O)OC(c1ccccc1)CC4=O (some centres not stated)
28 | 4770 nM | 3930 nM | CC(=O)C1=C(O)C=C2Oc3c4c(c(C)c(O)c3[C@]2(C)C1=O)OC(c1ccc(C(F)(F)F)cc1)CC4=O (some centres not stated)
29 | 4500 nM | 5100 nM | CC(=O)C1=C(O)C=C2Oc3c(C(=O)/C=C/c4ccccc4)c(O)c(C)c(O)c3[C@]2(C)C1=O
30 | 3730 nM | 2940 nM | COc1cccc(C2CC(=O)c3c(c(C)c(O)c4c3OC3=CC(O)=C(C(C)=O)C(=O)[C@]34C)O2)c1 (some centres not stated)
31 | 390 nM | 580 nM | CC(=O)C1=C(O)C=C2Oc3c(C(=O)/C=C/c4ccc(OCCC(C)C)cc4)c(O)c(C)c(O)c3[C@]2(C)C1=O
32 | 12800 nM | 14400 nM | CC(=O)C1=C(O)C=C2Oc3c4c(c(C)c(O)c3[C@]2(C)C1=O)OC(c1ccc(C(=O)O)cc1)CC4=O (some centres not stated)
33 | 2700 nM | 3920 nM | CC(=O)C1=C(O)C=C2Oc3c(C(=O)/C=C/c4cccc(Cl)c4)c(O)c(C)c(O)c3[C@]2(C)C1=O
34 | 1140 nM | 950 nM | CC(=O)C1=C(O)C=C2Oc3c(C(=O)/C=C/c4ccc(OCc5ccccc5)cc4)c(O)c(C)c(O)c3[C@]2(C)C1=O
35 | 1510 nM | 1790 nM | CC(=O)C1=C(O)C=C2Oc3c4c(c(C)c(O)c3[C@]2(C)C1=O)OC(c1ccc(OC(F)(F)F)cc1)CC4=O (some centres not stated)
36 | 3360 nM | 3680 nM | CCOc1ccc(C2CC(=O)c3c(c(C)c(O)c4c3OC3=CC(O)=C(C(C)=O)C(=O)[C@]34C)O2)cc1 (some centres not stated)
37 | 740 nM | 720 nM | CC(=O)C1=C(O)C=C2Oc3c(C(=O)/C=C/c4ccc(-c5ccccc5)cc4)c(O)c(C)c(O)c3[C@]2(C)C1=O
38 | 1820 nM | 2090 nM | CC(=O)C1=C(O)C=C2Oc3c(C(=O)/C=C/c4cc(F)cc(F)c4)c(O)c(C)c(O)c3[C@]2(C)C1=O
39 | 840 nM | 1030 nM | CC(=O)C1=C(O)C=C2Oc3c(C(=O)/C=C/c4ccc(C(C)(C)C)cc4)c(O)c(C)c(O)c3[C@]2(C)C1=O
40 | 4210 nM | 5990 nM | CC(=O)C1=C(O)C=C2Oc3c4c(c(C)c(O)c3[C@]2(C)C1=O)OC(c1ccc(C)cc1)CC4=O (some centres not stated)
41 | 1220 nM | 1630 nM | COc1cc(/C=C/C(=O)c2c(O)c(C)c(O)c3c2OC2=CC(O)=C(C(C)=O)C(=O)[C@]23C)cc(OC)c1OC
42 | 1960 nM | 2380 nM | CC(=O)C1=C(O)C=C2Oc3c(C(=O)/C=C/c4c(F)cccc4F)c(O)c(C)c(O)c3[C@]2(C)C1=O
43 | 2180 nM | 2030 nM | CCOc1ccccc1/C=C/C(=O)c1c(O)c(C)c(O)c2c1OC1=CC(O)=C(C(C)=O)C(=O)[C@]12C
44 | 750 nM | 910 nM | CC(=O)C1=C(O)C=C2Oc3c(C(=O)/C=C/c4ccc(OCc5ccc(F)cc5)cc4)c(O)c(C)c(O)c3[C@]2(C)C1=O
45 | 930 nM | 1150 nM | COc1cc(F)c(/C=C/C(=O)c2c(O)c(C)c(O)c3c2OC2=CC(O)=C(C(C)=O)C(=O)[C@]23C)cc1OC
46 | 3630 nM | 4790 nM | CC(=O)C1=C(O)C=C2Oc3c(C(=O)/C=C/c4cccc(F)c4)c(O)c(C)c(O)c3[C@]2(C)C1=O
47 | 1330 nM | 1650 nM | CC(=O)C1=C(O)C=C2Oc3c(C(=O)/C=C/c4ccc(C)cc4)c(O)c(C)c(O)c3[C@]2(C)C1=O
48 | 5810 nM | 4440 nM | CC(=O)C1=C(O)C=C2Oc3c(C(=O)CC(O)c4cc(Cl)cc(Cl)c4)c(O)c(C)c(O)c3[C@]2(C)C1=O (some centres not stated)
49 | 4920 nM | 4310 nM | CC(=O)C1=C(O)C=C2Oc3c4c(c(C)c(O)c3[C@]2(C)C1=O)OC(c1c(Cl)cccc1Cl)CC4=O (some centres not stated)
50 | 2980 nM | 3310 nM | CC(=O)C1=C(O)C=C2Oc3c(C(=O)/C=C/c4ccc(F)cc4)c(O)c(C)c(O)c3[C@]2(C)C1=O
51 | 3090 nM | 4420 nM | CC(=O)C1=C(O)C=C2Oc3c4c(c(C)c(O)c3[C@]2(C)C1=O)OC(c1ccc(OCc2c(F)cccc2Cl)cc1)CC4=O (some centres not stated)
